Measured values taken from ChEMBL document CHEMBL4041542, “Synthesis and biological characterisation of ester and amide derivatives of fusidic acid as antiplasmodial agents” (Bioorg Med Chem Lett, 2017).

How the values were obtained:
Plasmodium falciparum [1] = assay: Antiplasmodial activity against chloroquine-sensitive Plasmodium falciparum NF54 by LDH assay; assay type: functional
Summary of the method: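 In vitro test on the chloroquine-sensitive NF54 strain of P. falciparum, read out by the lactate dehydrogenase assay. Reported as IC50. Chloroquine and artesunate were included as reference drugs in all experiments.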

Plasmodium falciparum [2] = assay: Antiplasmodial activity against chloroquine-resistant Plasmodium falciparum K1 by [3H]hypoxanthine incorporation assay; assay type: functional
Summary of the method: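 Multidrug-resistant K1 strain of P. falciparum tested in vitro with a modified [3H]hypoxanthine incorporation assay. IC50 determined. Chloroquine and artesunate served as reference drugs in every experiment.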

CHO = assay: Cytotoxicity against CHO cells; assay type: cell-based; details: Cricetulus griseus
[3] = Selectivity index, ratio of IC50 for CHO cells to IC50 for chloroquine-sensitive Plasmodium falciparum NF54; assay type: toxicity; details: hamster, read-out: Ratio IC50
Summary of the method: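 IC50 against Chinese hamster ovary cells (cytotoxicity) was divided by IC50 against P. falciparum NF54. NF54 IC50 came from the lactate dehydrogenase assay, with chloroquine and artesunate as references.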

[4] = Stability of the compound assessed as Plasmodium falciparum NF54 esterase-mediated fusidic acid release at 0.5 uM up to 48 hrs by LC-MS/MS analysis; assay type: ADME; details: plasmodium falciparum nf54, isolated protein
Plasmodium falciparum [5] = assay: Potency index, ratio of fusidic acid IC50 to compound IC50 for chloroquine-sensitive Plasmodium falciparum NF54; assay type: functional
Summary of the method: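 Chloroquine-sensitive P. falciparum NF54 was tested with the lactate dehydrogenase assay, using chloroquine and artesunate as reference drugs. The index is fusidic acid's IC50 divided by the compound's IC50, both against NF54.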

Plasmodium falciparum [6] = assay: Potency index, ratio of fusidic acid IC50 to compound IC50 for chloroquine-resistant Plasmodium falciparum K1; assay type: functional
Plasmodium falciparum [7] = assay: Antiplasmodial activity against chloroquine-sensitive Plasmodium falciparum D10 infected in erythrocytes after 48 hrs by giemsa staining based assay; assay type: functional, cell-based; details: D10, 48 h

| Compound | IC50 (Plasmodium falciparum [1]) | IC50 (Plasmodium falciparum [2]) | IC50 (CHO) | selectivity ratio [3] | Stability [4] | Ratio IC50 (Plasmodium falciparum [5]) | Ratio IC50 (Plasmodium falciparum [6]) | IC50 (Plasmodium falciparum [7]) |
| --- | --- | --- | --- | --- | --- | --- | --- | --- |
| CC(=O)O[C@H]1C[C@@]2(C)[C@@H](C[C@@H](O)[C@H]3[C@@]4(C)CC[C@@H](O)[C@@H](C)[C@@H]4CC[C@@]32C)/C1=C(\CCC=C(C)C)C(=O)Nc1ccccc1 | 1.2 µM | 1.4 µM | 89.2 µM | 74 | Stable | 4 - 49 | 5 - 17 | – |
| CC(=O)O[C@H]1C[C@@]2(C)[C@@H](C[C@@H](O)[C@H]3[C@@]4(C)CC[C@@H](O)[C@@H](C)[C@@H]4CC[C@@]32C)/C1=C(\CCC=C(C)C)C(=O)O [FUSIDIC ACID] | – | 19 µM | > 194 µM | > 3 | – | – | – | 50 µM |
